This is an account of results in ChEMBL document CHEMBL1145023, “Homology modeling of rat and human cytochrome P450 2D (CYP2D) isoforms and computational rationalization of experimental ligand-binding specificities” (J Med Chem, 2003).

Common to all, as to format: ADME
One assay concerns the target Cytochrome P450 2D6 (Homo sapiens, UniProt P10635). Briefly: Inhibition of MAMC O-dealkylation mediated by human Cytochrome P450 2D6 expressed in human lymphoblastoid cell line. In a few lines:
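Human CYP2D6 (1 nM) competition run as a microplate-reader fluorescence assay. MAMC is the substrate at 10 μM final, with and without a range of inhibitor concentrations. IC50 is obtained by nonlinear least-squares one-site competition fitting.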

Another assay deals with T1, Cytochrome P450 2D1 (Rattus norvegicus, UniProt P10633).
T1 sequence (P10633 whole entry): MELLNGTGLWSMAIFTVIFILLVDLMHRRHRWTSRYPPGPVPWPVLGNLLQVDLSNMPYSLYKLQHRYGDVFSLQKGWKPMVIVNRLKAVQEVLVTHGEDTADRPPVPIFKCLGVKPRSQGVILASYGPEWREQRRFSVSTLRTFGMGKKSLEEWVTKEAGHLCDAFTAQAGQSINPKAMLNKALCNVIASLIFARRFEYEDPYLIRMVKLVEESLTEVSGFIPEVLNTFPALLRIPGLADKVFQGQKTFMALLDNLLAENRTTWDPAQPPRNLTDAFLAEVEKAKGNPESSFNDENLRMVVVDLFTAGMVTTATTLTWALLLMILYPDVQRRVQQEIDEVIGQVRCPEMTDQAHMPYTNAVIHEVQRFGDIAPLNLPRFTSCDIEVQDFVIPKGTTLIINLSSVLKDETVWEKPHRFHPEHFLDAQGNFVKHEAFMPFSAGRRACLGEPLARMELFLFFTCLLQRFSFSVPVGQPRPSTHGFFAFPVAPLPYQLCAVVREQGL
As to the kind of experiment: Inhibition of MAMC O-dealkylation mediated by rat Cytochrome P450 2D1 expressed in Saccharomyces cerevisiae. The procedure, abridged: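 Rat CYP2D isozymes are singly expressed in S. cerevisiae and used as microsomes in 100 mM phosphate, pH 7.4, at 37 °C. Enzyme concentrations are 52.0 nM (2D1), 3.1 nM (2D2), 3.6 nM (2D3) and 21.9 nM (2D4). MAMC is 100 μM final, with or without varying inhibitor, after a 5 min preincubation. NADPH-regenerating system is added to start the reaction.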

A further assay has as its target T2, Cytochrome P450 2D26 (Rattus norvegicus, UniProt P10634).
T2 sequence (P10634 whole entry): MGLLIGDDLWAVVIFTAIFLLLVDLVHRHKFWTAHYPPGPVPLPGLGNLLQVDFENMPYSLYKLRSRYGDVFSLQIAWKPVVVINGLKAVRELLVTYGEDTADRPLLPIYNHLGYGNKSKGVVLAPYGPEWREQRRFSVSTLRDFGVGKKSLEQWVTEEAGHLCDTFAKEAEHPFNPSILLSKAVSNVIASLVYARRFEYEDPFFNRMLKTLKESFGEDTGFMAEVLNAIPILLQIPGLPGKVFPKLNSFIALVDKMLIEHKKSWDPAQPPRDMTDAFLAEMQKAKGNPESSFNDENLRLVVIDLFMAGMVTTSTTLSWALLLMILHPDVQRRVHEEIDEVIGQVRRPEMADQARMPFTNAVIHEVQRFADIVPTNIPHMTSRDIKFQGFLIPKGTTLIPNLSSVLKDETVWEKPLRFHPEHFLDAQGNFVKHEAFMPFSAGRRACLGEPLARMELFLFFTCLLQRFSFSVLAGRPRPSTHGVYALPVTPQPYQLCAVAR
Briefly: Inhibition of MAMC O-dealkylation mediated by rat Cytochrome P450 2D2 expressed in Saccharomyces cerevisiae. In a few lines: (§1)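 Rat CYP2D isozymes are singly expressed in S. cerevisiae and used as microsomes in 100 mM phosphate, pH 7.4, at 37 °C. MAMC is 100 μM final, with or without varying inhibitor, after a 5 min preincubation. NADPH-regenerating system is added to start the reaction.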

A further assay has as its target T3, Cytochrome P450 2D3 (Rattus norvegicus, UniProt P12938).
T3 sequence (P12938 whole entry): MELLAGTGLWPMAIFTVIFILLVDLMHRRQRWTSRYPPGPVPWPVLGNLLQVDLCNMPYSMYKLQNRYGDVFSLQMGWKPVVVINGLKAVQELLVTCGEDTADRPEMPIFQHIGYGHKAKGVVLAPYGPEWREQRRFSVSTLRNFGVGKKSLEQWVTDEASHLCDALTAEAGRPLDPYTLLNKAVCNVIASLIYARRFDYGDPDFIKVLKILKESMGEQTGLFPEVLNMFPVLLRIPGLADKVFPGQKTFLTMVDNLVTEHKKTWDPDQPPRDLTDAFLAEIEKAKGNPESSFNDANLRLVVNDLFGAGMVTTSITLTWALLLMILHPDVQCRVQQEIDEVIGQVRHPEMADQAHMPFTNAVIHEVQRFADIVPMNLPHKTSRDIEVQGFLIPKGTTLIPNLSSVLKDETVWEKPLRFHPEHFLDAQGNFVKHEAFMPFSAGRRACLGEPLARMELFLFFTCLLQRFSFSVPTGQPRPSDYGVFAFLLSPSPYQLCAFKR
As to the kind of experiment: Inhibition of MAMC O-dealkylation mediated by rat Cytochrome P450 2D3 expressed in Saccharomyces cerevisiae. In a few lines:
as §1

The target in another assay is T4, Cytochrome P450 2D4 (Rattus norvegicus, UniProt Q64680).
T4 sequence (Q64680 whole entry): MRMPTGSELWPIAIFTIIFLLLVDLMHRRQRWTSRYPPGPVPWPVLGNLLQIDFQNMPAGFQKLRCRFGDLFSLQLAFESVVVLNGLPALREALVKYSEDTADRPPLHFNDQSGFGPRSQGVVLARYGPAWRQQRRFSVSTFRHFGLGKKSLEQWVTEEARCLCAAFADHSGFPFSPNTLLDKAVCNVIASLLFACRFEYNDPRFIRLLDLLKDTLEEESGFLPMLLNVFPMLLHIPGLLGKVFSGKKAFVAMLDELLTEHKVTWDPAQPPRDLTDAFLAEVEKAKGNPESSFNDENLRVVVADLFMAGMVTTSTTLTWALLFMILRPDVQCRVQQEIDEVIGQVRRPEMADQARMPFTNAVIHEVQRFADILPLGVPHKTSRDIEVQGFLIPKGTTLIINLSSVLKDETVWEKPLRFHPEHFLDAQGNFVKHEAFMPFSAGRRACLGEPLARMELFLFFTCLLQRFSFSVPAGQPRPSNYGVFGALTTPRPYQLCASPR
As to the kind of experiment: Inhibition of MAMC O-dealkylation mediated by rat Cytochrome P450 2D4 expressed in Saccharomyces cerevisiae. The procedure, abridged: as §1

Chain of Cytochrome P450 2D6 (P10635 whole entry): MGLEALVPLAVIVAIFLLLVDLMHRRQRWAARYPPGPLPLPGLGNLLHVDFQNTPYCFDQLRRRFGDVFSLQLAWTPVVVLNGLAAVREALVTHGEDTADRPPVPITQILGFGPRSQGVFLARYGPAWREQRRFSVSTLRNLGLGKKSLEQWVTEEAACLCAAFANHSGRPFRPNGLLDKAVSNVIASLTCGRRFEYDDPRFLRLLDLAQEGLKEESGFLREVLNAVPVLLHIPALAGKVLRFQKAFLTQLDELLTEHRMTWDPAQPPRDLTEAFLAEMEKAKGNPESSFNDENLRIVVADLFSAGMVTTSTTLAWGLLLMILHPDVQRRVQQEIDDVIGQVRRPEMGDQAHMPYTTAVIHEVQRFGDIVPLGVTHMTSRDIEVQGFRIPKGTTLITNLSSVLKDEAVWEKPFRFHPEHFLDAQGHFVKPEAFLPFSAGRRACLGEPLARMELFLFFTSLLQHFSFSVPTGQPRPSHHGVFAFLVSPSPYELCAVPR

In general, IC50 refers to the concentration that inhibits the measured activity by half. The low end stands for greater potency, the high end for weaker potency. In the case of `COc1ccc2c(CN(C)C)cc(=O)oc2c1`, the IC50 against Cytochrome P450 2D6 was found to be 74.2 µM; against Cytochrome P450 2D1, 329 µM; at Cytochrome P450 2D26, 307 µM; against Cytochrome P450 2D3, 862 µM; against Cytochrome P450 2D4, 1180 µM.
With `[H]/N=C(/N)N/C(=N/[H])NCCc1ccccc1` [PHENFORMIN], the 50% inhibitory concentration (IC50) against Cytochrome P450 2D6 amounted to 27 µM; on Cytochrome P450 2D26, 45.4 µM; against Cytochrome P450 2D3, 1930 µM; on Cytochrome P450 2D4, 833 µM.
Regarding `COc1ccc2c3c1O[C@H]1[C@@H](O)C=C[C@H]4[C@@H](C2)N(C)CC[C@@]341` [CODEINE], the IC50 at Cytochrome P450 2D1 stood at 1320 µM; at Cytochrome P450 2D26, 238 µM; on Cytochrome P450 2D3 it was 4090 µM; against Cytochrome P450 2D4 it was 2220 µM.
For the molecule `CC(C)NC[C@@H](O)COc1cccc2ccccc12` [DEXPROPRANOLOL], the IC50 against Cytochrome P450 2D1 is 182 µM; on Cytochrome P450 2D26, 0.42 µM; at Cytochrome P450 2D3, 155 µM; against Cytochrome P450 2D4 it was 117 µM.
On to `C=C[C@H]1C[N@@]2CC[C@H]1C[C@H]2[C@H](O)c1ccnc2ccc(OC)cc12` [QUININE], for which the figures for the IC50 against Cytochrome P450 2D1, against Cytochrome P450 2D3 and against Cytochrome P450 2D4 were 46.5 µM, 12 µM and 1.7 µM, respectively.
As to `CNCCC=C1c2ccccc2CCc2ccccc21` [NORTRIPTYLINE], the IC50 at Cytochrome P450 2D6 was 2.3 µM; on Cytochrome P450 2D1, 204 µM; against Cytochrome P450 2D26, 1.9 µM; against Cytochrome P450 2D3, 14.2 µM; at Cytochrome P450 2D4, 19.3 µM.
With `CC(C)NC[C@H](O)COc1cccc2ccccc12` [LEVOPROPRANOLOL], the IC50 against Cytochrome P450 2D1 was 571 µM; on Cytochrome P450 2D26 it was 0.35 µM; against Cytochrome P450 2D3, 172 µM; at Cytochrome P450 2D4, 133 µM.
Regarding `C=C[C@H]1C[N@@]2CC[C@H]1C[C@@H]2[C@@H](O)c1ccnc2ccc(OC)cc12` [QUINIDINE], the IC50 is 19.9 µM on Cytochrome P450 2D1, 26.9 µM at Cytochrome P450 2D3 and 47.2 µM against Cytochrome P450 2D4.
As to `COc1ccc2c(c1)[C@]13CCCC[C@@H]1[C@H](C2)N(C)CC3` [DEXTROMETHORPHAN], the IC50 at Cytochrome P450 2D6 was found to be 1.8 µM; on Cytochrome P450 2D1, 264 µM; against Cytochrome P450 2D26, 5.6 µM; against Cytochrome P450 2D3 it was 18.6 µM; against Cytochrome P450 2D4 it was 136 µM.
On the same counts, the results for `N=C(N)N1CCc2ccccc2C1` [DEBRISOQUIN] are 23.8 µM, 529 µM, 107 µM, 1750 µM and 747 µM.
